Results on three compounds are retold here after ChEMBL document CHEMBL1145471, “Small molecule regulators of autophagy identified by an image-based high-throughput screen” (Proc Natl Acad Sci U S A, 2007).

The source made the active and inactive calls. The calls are words filed in the database; no cut-off is given here.

For assay [1], the system named is H4. The assay is described as follows: Effect on FYVE-RFP+ vesicle intensity per cell in human H4 cells after 8 hrs relative to control. The format is functional. Set-up: concentration or dose not given beside the values. In short, it runs like this: (§1)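 H4 cells stably expressing FYVE-RFP (H4-FYVE), grown in DMEM with 10% FBS, penicillin/streptomycin and 2 mM L-glutamine at 37°C, 5% CO2, seeded in 96-well plates and exposed to compound. Fixed in 4% paraformaldehyde, nuclei stained with 3 μg/ml DAPI, FYVE-RFP+ vesicles quantified by high-throughput fluorescence microscopy against DMSO control. Triplicate wells, mean ± SD.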

Assay [2] concerns H4. Nature of the assay: Increase in long-lived protein degradation in human H4 cells after 2 hrs relative to control. Set-up: concentration or dose not given beside the values. The format is functional.
In assay [3] the test system is H4. The assay is described as follows: Increase in light chain 3-GFP+ autophagosome vesicle intensity per cell in human H4 cells at 5.1 uM after 24 hrs by high throughput fluorescence microscopy relative to control. The format is functional. The gist of the method: (§2)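 H4 cells stably expressing LC3-GFP were grown in DMEM with 10% FBS and 2 mM L-glutamine at 37°C, 5% CO2. They were exposed to each compound for 24 h, with DMSO as negative and rapamycin as positive control. Cells were then fixed in 4% paraformaldehyde and stained with 3 μg/ml DAPI. High-throughput fluorescence imaging scored LC3-GFP spot number, size and intensity, expressed relative to DMSO. Mean ± SD of triplicates; experiments repeated three times.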

Assay [4] concerns H4. The assay is described as follows: Effect on FYVE-RFP+ vesicle intensity per cell in human H4 cells after 2 hrs relative to control. The format is functional. The arrangement: concentration or dose not given beside the values. In short, it runs like this:
as §1

Assay [5] concerns H4. Nature of the assay: Effect on FYVE-RFP+ vesicle intensity per cell in human H4 cells after 4 hrs relative to control. Set-up: concentration or dose not given beside the values. The format is functional. In short, it runs like this: as §1
Assay [6] has as its system H4. The assay is described as follows: Increase in light chain 3-GFP+ autophagosome vesicle number per cell in human H4 cells at 5.1 uM after 24 hrs by high throughput fluorescence microscopy relative to control. The format is functional. The gist of the method:
as §2

Assay [7] concerns H4. Nature of the assay: Increase in long-lived protein degradation in human H4 cells after 4 hrs relative to control. The arrangement: concentration or dose not given beside the values. The format is functional.
In assay [8] the test system is H4. The assay is described as follows: Increase in light chain 3-GFP+ autophagosome vesicle area per cell in human H4 cells at 5.1 uM after 24 hrs by high throughput fluorescence microscopy relative to control. The format is functional. The gist of the method:
(§3)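 H4 cells stably expressing LC3-GFP, seeded in 96-well plates and exposed to compound for 24 h; screening concentrations were 3–12 μM, with rapamycin 0.22 μM and bafilomycin A1 0.40 μM. Cells fixed in 4% paraformaldehyde and stained with 3 μg/ml DAPI. Number, size and intensity of LC3-GFP spots measured by high-throughput fluorescence microscopy and expressed as percent of DMSO-treated wells. Rapamycin was the positive control. Triplicate wells, mean ± SD; experiments repeated three times.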

Assay [9] concerns H4. The assay is described as follows: Increase in long-lived protein degradation in human H4 cells after 1 hr relative to control. The arrangement: concentration or dose not given beside the values. The format is functional.
Assay [10] relates to H4. Nature of the assay: Increase in long-lived protein degradation in human H4 cells after 24 hrs relative to control. The format is functional. Set-up: concentration or dose not given beside the values.
Assay [11] has as its system H4. The assay is described as follows: Induction of light chain 3-GFP level in human H4 cells at 5.1 uM after 24 hrs by high throughput fluorescence microscopy relative to control. The format is functional. In short, it runs like this: (§4)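 H4 cells stably expressing LC3-GFP, grown in DMEM with 10% FBS, penicillin/streptomycin and 2 mM L-glutamine at 37°C, 5% CO2. Cells were seeded in 96-well plates and exposed to library compounds at 3–12 μM for 24 h, then fixed in 4% paraformaldehyde and stained with 3 μg/ml DAPI. LC3-GFP spot number, size and intensity were measured by high-throughput fluorescence microscopy and expressed relative to DMSO. Triplicates, mean ± SD.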

Assay [12] concerns H4. Nature of the assay: Reduction of poly(Q) level in human H4 cells expressing EGFP-Q79-HA after 24 hrs. The format is functional, cell-based. The gist of the method: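 H4 cells were transiently transfected with an EGFP-Q79-HA expression vector. The medium was replaced 6 h after transfection and compounds were added. Poly(Q) was detected with anti-HA antibody.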
Assay [13] has as its system H4. Nature of the assay: Increase in FYVE-RFP+ vesicle intensity per cell in human H4 cells after 4 hrs relative to control. Set-up: concentration or dose not given beside the values. The format is functional. The gist of the method:
as §1

Assay [14] relates to H4. The assay is described as follows: Increase in FYVE-RFP+ vesicle intensity per cell in human H4 cells after 2 hrs relative to control. The format is functional. Set-up: concentration or dose not given beside the values. In short, it runs like this:
as §1

The test system of assay [15] is H4. The assay is described as follows: Increase in light chain 3-GFP+ autophagosome vesicle intensity per cell in human H4 cells at 8.3 uM after 24 hrs by high throughput fluorescence microscopy relative to control. The format is functional. In short, it runs like this: as §2
The subject of assay [16] is H4. The assay is described as follows: Increase in ratio of light chain 3 subunit 2 to light chain 3 subunit 1 in human H4 cells at 8.3 uM after 4 hrs by Western blot. The format is functional, cell-based. In short, it runs like this: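 H4 cells were treated with each compound for 4 h, then lysed. Lysates were immunoblotted with anti-LC3 antibody, with actin as loading control. LC3II and LC3I bands were compared as an LC3II/LC3I ratio.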
A general note: In western blotting, separated proteins are transferred to a membrane and probed.

In assay [17] the target is Serine/threonine-protein kinase mTOR (Homo sapiens, UniProt P42345). Nature of the assay: Effect on mTOR phosphorylation in human H4 cells at 8.3 uM after 4 hrs. The format is cell-based. The gist of the method: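 H4 cells exposed to compound for 4 h. Lysates analysed by Western blot with anti-phospho and anti-total mTOR antibodies, with actin as loading control. Rapamycin served as reference.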

For assay [18], the system named is H4. The assay is described as follows: Increase in light chain 3-GFP+ autophagosome vesicle number per cell in human H4 cells at 8.3 uM after 24 hrs by high throughput fluorescence microscopy relative to control. The format is functional. The gist of the method:
as §2

In assay [19] the test system is H4. Nature of the assay: Induction of light chain 3-GFP level in human H4 cells at 8.3 uM after 24 hrs by high throughput fluorescence microscopy relative to control. The format is functional. In short, it runs like this: as §4
For assay [20], the system named is H4. Nature of the assay: Increase in FYVE-RFP+ vesicle intensity per cell in human H4 cells after 8 hrs relative to control. The format is functional. Set-up: concentration or dose not given beside the values. In short, it runs like this: as §1
In assay [21] the test system is H4. The assay is described as follows: Increase in light chain 3-GFP+ autophagosome vesicle area per cell in human H4 cells at 8.3 uM after 24 hrs by high throughput fluorescence microscopy relative to control. The format is functional. The gist of the method: as §3
Assay [22] has as its system H4. The assay is described as follows: Increase in light chain 3-GFP+ autophagosome vesicle number per cell in human H4 cells at 2.1 uM after 24 hrs by high throughput fluorescence microscopy relative to control. The format is functional. In short, it runs like this: as §2
For assay [23], the system named is H4. The assay is described as follows: Increase in light chain 3-GFP+ autophagosome vesicle area per cell in human H4 cells at 2.1 uM after 24 hrs by high throughput fluorescence microscopy relative to control. The format is functional.
In assay [24] the test system is H4. Nature of the assay: Induction of light chain 3-GFP level in human H4 cells at 2.1 uM after 24 hrs by high throughput fluorescence microscopy relative to control. The format is functional.
Assay [25] has as its system H4. Nature of the assay: Increase in light chain 3-GFP+ autophagosome vesicle intensity per cell in human H4 cells at 2.1 uM after 24 hrs by high throughput fluorescence microscopy relative to control. The format is functional.

In the case of `CC[C@H](C)[C@H](NS(=O)(=O)c1cccc2ccccc12)C(=O)N[C@H](C=O)Cc1c[nH]c2ccccc12`, the Activity in the assay on H4 [1] worked out at 62.34%; in the assay with H4 [2], 136.94%; in the assay with H4 [3] it was 199.27%; with H4 [4], 89.37%; in the assay on H4 [5], 64.1%; with H4 [6] it was 151.1%. Besides, the Activity in the assay with H4 [7] is listed as 117.24%; in the assay on H4 [8], 172.38%; with H4 [9], 134.83%; with H4 [10] it was 9.4%; in the assay on H4 [11], 124.74%.

Regarding `CN1CCN(CCCN2c3ccccc3Sc3ccc(C(F)(F)F)cc32)CC1` [TRIFLUOPERAZINE], the Activity entry is “Dose-dependent effect” with H4 [12]; 111.52% in the assay on H4 [13]; 105.6% with H4 [2]; 136.58% in the assay on H4 [14]; 1010.35% in the assay on H4 [15]; 109% in the assay on H4 [7]. The Activity in the assay on H4 [9] came out at 76.62%; in the assay with H4 [18], 364.24%; in the assay with H4 [19], 105.72%; in the assay on H4 [20], 94.28%; in the assay on H4 [21], 520.24%; in the assay with H4 [10] it was 124.78%. The outcome in the assay with H4 [16] was Active. Further, the outcome in assay [17] was inactive.

Turning to `C/C=C/C[C@@H](C)[C@@H](O)[C@H]1C(=O)N[C@@H](CC)C(=O)N(C)CC(=O)N(C)[C@@H](CC(C)C)C(=O)N[C@@H](C(C)C)C(=O)N(C)[C@@H](CC(C)C)C(=O)N[C@@H](C)C(=O)N[C@H](C)C(=O)N(C)[C@@H](CC(C)C)C(=O)N(C)[C@@H](CC(C)C)C(=O)N(C)[C@@H](C(C)C)C(=O)N1C` [CYCLOSPORINE], the Activity with H4 [22] turned out to be 155.88%; in the assay with H4 [23], 181.14%; in the assay with H4 [1], 55.82%; in the assay with H4 [2], 117.39%; in the assay on H4 [24] it was 159.64%; with H4 [4], 73.62%. The Activity was determined as 71.69% in the assay on H4 [5]; 101.74% in the assay on H4 [7]; 114.15% with H4 [9]; 178.79% with H4 [25]; 104.28% in the assay with H4 [10].
